From PubChem BioAssay
Active and inactive are the calls of the source.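 Rule for the calls, unless noted: active = mean duplicate potentiation above the buffer control mean plus 5 SD of buffer wells; inactive = the rest.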

These compounds were tested against Potassium voltage-gated channel subfamily KQT member 1 (Homo sapiens) (UniProt P51787) (assay: KCNQ1 potassium channel potentiators, confirmation, FluxOR thallium flux, CHO cells, duplicates (AID 493007;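 active = potentiation averaged over duplicate wells exceeding buffer-only control mean by more than 3 SD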;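 for outcome: cells depolarized by a potassium plus thallium sulfate stimulus after compound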)). Details: KCNQ1 cell line, FluxOR thallium flux fluorescence, at 10 µM; stronger effect = higher value, % of reference activator effect, buffer zero.
Procedure, shortened: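 Test system – KCNQ1-expressing CHO cell line · Incubation – FluxOR dye loading 90 min, compound exposure 20 min, room temperature · Detection – FluxOR Tl+ flux fluorescence, 10 s baseline plus 110 s recording · Controls – buffer-only wells as 0% and R-L3 activator as 100%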

Sequence of Potassium voltage-gated channel subfamily KQT member 1 (Homo sapiens) (P51787 whole entry, looked up): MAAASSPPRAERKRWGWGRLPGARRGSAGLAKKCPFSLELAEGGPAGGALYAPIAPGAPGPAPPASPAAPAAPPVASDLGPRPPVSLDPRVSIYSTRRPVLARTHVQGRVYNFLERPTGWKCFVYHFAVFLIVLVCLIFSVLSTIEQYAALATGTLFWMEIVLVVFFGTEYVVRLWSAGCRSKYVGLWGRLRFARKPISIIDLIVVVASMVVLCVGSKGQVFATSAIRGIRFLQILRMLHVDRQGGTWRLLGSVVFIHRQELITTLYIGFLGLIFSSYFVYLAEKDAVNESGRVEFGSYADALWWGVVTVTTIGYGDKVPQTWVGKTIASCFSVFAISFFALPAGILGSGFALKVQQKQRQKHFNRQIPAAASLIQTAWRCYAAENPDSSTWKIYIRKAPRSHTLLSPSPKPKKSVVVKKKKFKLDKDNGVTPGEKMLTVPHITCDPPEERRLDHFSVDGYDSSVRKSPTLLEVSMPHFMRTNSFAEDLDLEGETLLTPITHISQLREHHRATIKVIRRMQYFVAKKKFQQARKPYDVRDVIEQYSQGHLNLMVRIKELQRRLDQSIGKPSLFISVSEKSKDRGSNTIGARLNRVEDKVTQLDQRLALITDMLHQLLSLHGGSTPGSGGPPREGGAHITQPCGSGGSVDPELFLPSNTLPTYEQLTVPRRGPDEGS

outcome, inactive:
CN(C)c1ccc(C(=O)Nc2nnc(C3=COCCO3)o2)cc1
CCOc1ccc(C(=O)N2CCCC(c3nc(-c4ccc(C)o4)no3)C2)cc1 (stereo not given)
CCCCn1c(=O)nc2n(-c3ccccc3C)c3ccccc3cc-2c1=O
CCN(c1ccccc1)S(=O)(=O)c1ccc(OC)c(NC(=O)COc2ccc(C(C)=O)cc2)c1
COC(=O)c1sc(NC(=S)NC(=O)c2ccccc2F)nc1C
O=c1cc(N2CCc3ccccc32)[nH]c(=O)n1Cc1ccc(F)cc1
CCc1cc(-c2n[nH]c(C)c2-c2nc3ccccc3s2)c(O)cc1OCC(=O)NN
CCOC(=O)C1CCN(C(=O)c2c(C)oc3c2C(=O)c2ccccc2C3=O)CC1
CC1CN(c2nc(-c3ccc(Br)cc3)nnc2-c2ccccc2)CC(C)N1 (stereo not given)
Cc1cc(C(=O)N2CCCC(N3CCN(c4cccc(Cl)c4)CC3)C2)n(C)n1 (stereo not given)
COc1ccc(NC(=S)NC(=O)c2ccccc2Cl)cc1
Cc1cc(/C=N\NC(=O)CC(=O)NC2CCCCC2)c(C)n1-c1cccc(Cl)c1Cl
COc1ccc(CCNC(=O)c2c(C)nc3ccccn23)cc1
Cc1ccnc(NS(=O)(=O)c2ccc(NC(=O)C34CC5CC(CC(C5)C3)C4)cc2)n1
CCCCN1CNC(=S)N(c2ccccc2OCC)C1
CSc1ccc(NC(=O)CC(C)=O)cc1
CCS(=O)(=O)Nc1ccc(C(=O)CC2(O)C(=O)Nc3ccccc32)cc1 (stereo not given)
O=C(CSc1nnc(SCc2cccc3ccccc23)s1)c1ccc2c(c1)OCO2
CCOC(=O)c1cnc(SCC(=O)Nc2nc(C)c(C)s2)nc1N
O=C(O)C1C2CCC(O2)C1C(=O)NCCC1=CCCCC1 (stereo not given)
COCCn1cnc2c1c(=O)n(CC#N)c(=O)n2Cc1ccccc1
Cc1cc(C)nc(NC(=O)/C=C/c2ccccc2Cl)n1
CCOc1cc(CNCCCN2CCOCC2)ccc1OCC(=O)NC(C)(C)C

potentiation, active:
Cc1[nH]n(-c2ccc(F)cc2)c(=O)c1/C=N/c1sc2c(c1C#N)CCCC2 85.5%
COc1ccc(C)cc1NC(=O)C(=O)NNC(=O)c1ccco1 109%
CCC1CCCCN1C(=S)NC(=O)c1cccc([N+](=O)[O-])c1 (stereo not given) 57%
CCCn1cc(NC(=O)c2cc(-c3ccccc3)on2)cn1 25%
CCSc1nc2c(sc3ccccc32)c(=O)n1C(C)C 206%
CCOc1ccc2nc(/N=C/c3c(C)[nH]n(-c4ccccc4)c3=O)sc2c1 360%
Cc1ccc(/C=C/C(=O)c2ccccc(=O)c2O)c(C)c1 118%
N#Cc1ccccc1Oc1ccccc1C=O 39.5%
CCCCCCCC/C=C\CCCCCCCC(=O)O 51%
Oc1ccc(CN2CCCCC2)c2cccnc12 47%
Cc1sc2ncnc(SCC(=O)NC(=O)c3cccn3C)c2c1C 28.5%
CC(C)Cn1c(=S)[nH]c2cc(Cl)ccc21 70.5%
CCOc1ccc(N=Nc2ccc(O)c3ncccc23)cc1 17.5%
S=c1nc[nH]c2c1sc1nc(-c3ccccc3)c3c(c12)CCCC3 328%
C=CCn1c(O)c(N=NC(=S)Nc2ccccc2F)c2ccccc21 212%
O=C(Nc1nc2c(F)cc(F)cc2s1)C1COc2ccccc2O1 (stereo not given) 68.5%
CC(C)(C)c1cc(C(=O)NNC(=O)c2ccc(Cl)cc2)no1 86.5%

These compounds were tested against Potassium voltage-gated channel subfamily KQT member 2 (Rattus norvegicus) (UniProt O88943) (assay: rat KCNQ2 channel potentiation, selectivity assay for KCNQ1 potentiator project, KCNQ2-CHO-K1 cells (AID 493009;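 note: assay conditions were tuned for KCNQ1 rather than KCNQ2 modulators; signal is max minus min fluorescence divided by baseline after thallium stimulus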)). Details: FluxOR thallium flux fluorescence, at 10 µM; stronger effect = higher value, scaled: buffer 0, activator control 100.
Sequence of Potassium voltage-gated channel subfamily KQT member 2 (Rattus norvegicus) (O88943 whole entry, looked up): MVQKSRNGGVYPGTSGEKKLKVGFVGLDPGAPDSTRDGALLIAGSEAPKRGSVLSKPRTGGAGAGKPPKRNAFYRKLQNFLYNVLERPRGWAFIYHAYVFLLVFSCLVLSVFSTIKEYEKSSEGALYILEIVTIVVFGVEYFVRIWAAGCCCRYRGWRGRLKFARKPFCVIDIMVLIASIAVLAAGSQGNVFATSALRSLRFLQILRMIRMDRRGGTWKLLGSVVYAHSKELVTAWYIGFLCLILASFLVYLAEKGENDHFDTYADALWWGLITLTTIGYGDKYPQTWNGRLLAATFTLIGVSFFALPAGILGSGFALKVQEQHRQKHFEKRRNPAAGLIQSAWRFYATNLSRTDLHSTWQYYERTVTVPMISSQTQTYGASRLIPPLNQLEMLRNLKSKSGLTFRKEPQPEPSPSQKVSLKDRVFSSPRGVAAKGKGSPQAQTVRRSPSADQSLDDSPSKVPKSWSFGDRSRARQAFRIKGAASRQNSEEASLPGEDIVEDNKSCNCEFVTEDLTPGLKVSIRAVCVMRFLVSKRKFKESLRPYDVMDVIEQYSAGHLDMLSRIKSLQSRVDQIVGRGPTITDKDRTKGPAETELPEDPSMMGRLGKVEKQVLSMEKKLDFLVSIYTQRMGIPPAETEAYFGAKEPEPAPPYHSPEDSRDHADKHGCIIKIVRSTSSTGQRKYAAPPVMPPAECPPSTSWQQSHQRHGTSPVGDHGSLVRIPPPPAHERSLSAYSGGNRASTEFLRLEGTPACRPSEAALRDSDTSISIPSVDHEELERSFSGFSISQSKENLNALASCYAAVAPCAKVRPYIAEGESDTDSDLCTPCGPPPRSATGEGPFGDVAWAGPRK

outcome, inactive:
CN(C)c1ccc(C(=O)Nc2nnc(C3=COCCO3)o2)cc1
CCOc1ccc(C(=O)N2CCCC(c3nc(-c4ccc(C)o4)no3)C2)cc1 (stereo not given)
CCCCn1c(=O)nc2n(-c3ccccc3C)c3ccccc3cc-2c1=O
CCN(c1ccccc1)S(=O)(=O)c1ccc(OC)c(NC(=O)COc2ccc(C(C)=O)cc2)c1
CCCn1cc(NC(=O)c2cc(-c3ccccc3)on2)cn1
COC(=O)c1sc(NC(=S)NC(=O)c2ccccc2F)nc1C
O=c1cc(N2CCc3ccccc32)[nH]c(=O)n1Cc1ccc(F)cc1
CCc1cc(-c2n[nH]c(C)c2-c2nc3ccccc3s2)c(O)cc1OCC(=O)NN
CCOC(=O)C1CCN(C(=O)c2c(C)oc3c2C(=O)c2ccccc2C3=O)CC1
CC1CN(c2nc(-c3ccc(Br)cc3)nnc2-c2ccccc2)CC(C)N1 (stereo not given)
Cc1cc(C(=O)N2CCCC(N3CCN(c4cccc(Cl)c4)CC3)C2)n(C)n1 (stereo not given)
COc1ccc(NC(=S)NC(=O)c2ccccc2Cl)cc1
COc1ccc(CCNC(=O)c2c(C)nc3ccccn23)cc1
Cc1ccnc(NS(=O)(=O)c2ccc(NC(=O)C34CC5CC(CC(C5)C3)C4)cc2)n1
CCCCN1CNC(=S)N(c2ccccc2OCC)C1
CCCCCCCC/C=C\CCCCCCCC(=O)O
CSc1ccc(NC(=O)CC(C)=O)cc1
CCS(=O)(=O)Nc1ccc(C(=O)CC2(O)C(=O)Nc3ccccc32)cc1 (stereo not given)
O=C(CSc1nnc(SCc2cccc3ccccc23)s1)c1ccc2c(c1)OCO2
CCOc1ccc(N=Nc2ccc(O)c3ncccc23)cc1
CCOC(=O)c1cnc(SCC(=O)Nc2nc(C)c(C)s2)nc1N
O=C(O)C1C2CCC(O2)C1C(=O)NCCC1=CCCCC1 (stereo not given)
COCCn1cnc2c1c(=O)n(CC#N)c(=O)n2Cc1ccccc1
Cc1cc(C)nc(NC(=O)/C=C/c2ccccc2Cl)n1
CCOc1cc(CNCCCN2CCOCC2)ccc1OCC(=O)NC(C)(C)C

potentiation, active:
Cc1[nH]n(-c2ccc(F)cc2)c(=O)c1/C=N/c1sc2c(c1C#N)CCCC2 246%
COc1ccc(C)cc1NC(=O)C(=O)NNC(=O)c1ccco1 363%
CCC1CCCCN1C(=S)NC(=O)c1cccc([N+](=O)[O-])c1 (stereo not given) 284%
CCSc1nc2c(sc3ccccc32)c(=O)n1C(C)C 479%
Cc1cc(/C=N\NC(=O)CC(=O)NC2CCCCC2)c(C)n1-c1cccc(Cl)c1Cl 153%
CCOc1ccc2nc(/N=C/c3c(C)[nH]n(-c4ccccc4)c3=O)sc2c1 661%
Cc1ccc(/C=C/C(=O)c2ccccc(=O)c2O)c(C)c1 280%
N#Cc1ccccc1Oc1ccccc1C=O 160%
Oc1ccc(CN2CCCCC2)c2cccnc12 144%
Cc1sc2ncnc(SCC(=O)NC(=O)c3cccn3C)c2c1C 201%
CC(C)Cn1c(=S)[nH]c2cc(Cl)ccc21 225%
S=c1nc[nH]c2c1sc1nc(-c3ccccc3)c3c(c12)CCCC3 499%
C=CCn1c(O)c(N=NC(=S)Nc2ccccc2F)c2ccccc21 416%
O=C(Nc1nc2c(F)cc(F)cc2s1)C1COc2ccccc2O1 (stereo not given) 194%
CC(C)(C)c1cc(C(=O)NNC(=O)c2ccc(Cl)cc2)no1 257%
